Measured values: ChEMBL document CHEMBL1137753, “Insecticidal heterolignans--tubuline polymerization inhibitors with activity against chewing pests” (Bioorg Med Chem, 2009)
Active and inactive are the calls of the source. Unless noted, the calls are words filed in the database; no cut-off is given here.

Legend:
Assay type in all cases: functional, organism-based
Spodoptera frugiperda [1] = experiment: Insecticidal activity against Spodoptera frugiperda larvae in disk of maize leaf treated as spray
Phaedon cochleariae [2] = experiment: Insecticidal activity against Phaedon cochleariae larvae in disk of Chinese cabbage leaf at 100 g/ha treated as spray
Method in brief: (§1)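 This was sprayed on Chinese cabbage leaf disks. Once dry, disks were infested with mustard beetle larvae and mortality was scored after a set time. "+" denotes ≥80% larvae killed; n.a. denotes none killed.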

Spodoptera frugiperda [3] = experiment: Insecticidal activity against Spodoptera frugiperda larvae in disk of maize leaf at 100 g/ha treated as spray
Method in brief: (§2)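 The same acetone/DMF/emulsifier formulation, diluted in emulsifier-containing water, was sprayed onto maize leaf disks. Dried disks were infested with fall armyworm larvae and mortality was assessed after a set time. "+" denotes ≥80% larvae killed; n.a. denotes no larvae killed.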

Phaedon cochleariae [4] = experiment: Insecticidal activity against Phaedon cochleariae larvae in disk of Chinese cabbage leaf at 500 g/ha treated as spray; method in brief: as §1
Phaedon cochleariae [5] = experiment: Insecticidal activity against Phaedon cochleariae larvae in disk of Chinese cabbage leaf at 20 g/ha treated as spray; method in brief: as §1
Spodoptera frugiperda [6] = experiment: Insecticidal activity against Spodoptera frugiperda larvae in disk of maize leaf at 500 g/ha treated as spray; method in brief: as §2
Phaedon cochleariae [7] = experiment: Insecticidal activity against Phaedon cochleariae larvae in disk of Chinese cabbage leaf treated as spray

## CCOc1cc2c(cc1C)C(c1cc(OC)cc(OC)c1)C1=C(COC1=O)N2 (stereo unspecified)
Spodoptera frugiperda [1]
  Activity: inactive
Phaedon cochleariae [2]
  Activity: Active

## COc1cc(OC)cc(C2C3=C(COC3=O)Nc3cc(OC4CC4)ccc32)c1 (stereo unspecified)
Spodoptera frugiperda [3]
  Activity: Active
Phaedon cochleariae [4]
  Activity: Active

## COc1cc(C2C3=C(COC3=O)Nc3cc4c(cc32)OCO4)cc(OC)c1OC (stereo unspecified)
Spodoptera frugiperda [1]
  Activity: inactive
Phaedon cochleariae [5]
  Activity: Active

## COc1cc(OC)cc(C2C3=C(COC3=O)Nc3cc(C)ccc32)c1 (stereo unspecified)
Phaedon cochleariae [4]
  Activity: Active

## COc1cc(C2C3=C(COC3=O)Oc3cc4c(cc32)OCO4)cc(Br)c1OC (stereo unspecified)
Spodoptera frugiperda [1]
  Activity: inactive
Phaedon cochleariae [4]
  Activity: Active

## COc1cc(OC)cc(C2C3=C(COC3=O)Nc3cc(OC)c(C)cc32)c1 (stereo unspecified)
Spodoptera frugiperda [6]
  Activity: Active
Phaedon cochleariae [5]
  Activity: Active

## O=C1OCC2=C1C(c1cc(F)c(F)c(F)c1)c1cc3c(cc1N2)OCO3 (stereo unspecified)
Spodoptera frugiperda [6]
  Activity: Active
Phaedon cochleariae [7]
  Activity: inactive

## O=C1OCC2=C1C(c1cccc(OC(F)(F)F)c1)c1cc3c(cc1N2)OCO3 (stereo unspecified)
Phaedon cochleariae [2]
  Activity: Active

## COc1cc(OC)cc(C2C3=C(COC3=O)Nc3ccc(OC)cc32)c1 (stereo unspecified)
Spodoptera frugiperda [3]
  Activity: Active
Phaedon cochleariae [5]
  Activity: Active

## O=C1OCC2=C1C(c1cccc(Br)c1)c1cc3c(cc1N2)OCO3 (stereo unspecified)
Phaedon cochleariae [2]
  Activity: Active

## O=C1OCC2=C1C(c1cccc(C(F)(F)F)c1)c1cc3c(cc1N2)OCO3 (stereo unspecified)
Spodoptera frugiperda [3]
  Activity: Active
Phaedon cochleariae [2]
  Activity: Active

## O=C1OCC2=C1C(c1cc(Br)cs1)c1cc3c(cc1N2)OCO3 (stereo unspecified)
Spodoptera frugiperda [6]
  Activity: Active
Phaedon cochleariae [7]
  Activity: inactive

## COc1c(Cl)cc(C2C3=C(COC3=O)Nc3cc4c(cc32)OCO4)cc1Cl (stereo unspecified)
Spodoptera frugiperda [3]
  Activity: Active
Phaedon cochleariae [2]
  Activity: Active

## COc1cc(C2C3=C(COC3=O)Cc3cc4c(cc32)OCO4)cc(OC)c1OC (stereo unspecified)
Spodoptera frugiperda [1]
  Activity: inactive
Phaedon cochleariae [2]
  Activity: Active

## COc1cc(OC)cc(C2C3=C(COC3=O)Nc3cc(OC)cc(OC)c32)c1 (stereo unspecified)
Spodoptera frugiperda [6]
  Activity: Active
Phaedon cochleariae [2]
  Activity: Active

## O=C1OCC2=C1C(c1cccc(F)c1)c1cc3c(cc1N2)OCO3 (stereo unspecified)
Phaedon cochleariae [2]
  Activity: Active

## COc1cc(OC)cc(C2C3=C(COC3=O)N(C)c3cc(OC)ccc32)c1 (stereo unspecified)
Spodoptera frugiperda [3]
  Activity: Active
Phaedon cochleariae [7]
  Activity: inactive

## COc1ccc2c(c1)OC1=C(C(=O)OC1)C2c1cc(Cl)cc(Cl)c1 (stereo unspecified)
Spodoptera frugiperda [6]
  Activity: Active
Phaedon cochleariae [7]
  Activity: inactive

## COc1cc(OC)cc(C2C3=C(CNC3=O)Nc3cc4c(cc32)OCO4)c1 (stereo unspecified)
Spodoptera frugiperda [1]
  Activity: inactive
Phaedon cochleariae [4]
  Activity: Active

## Cc1cc(C)cc(C2C3=C(COC3=O)Nc3cc4c(cc32)OCO4)c1 (stereo unspecified)
Phaedon cochleariae [2]
  Activity: Active

## COc1cc(C2C3=C(COC3=O)Nc3cc4c(cc32)OCO4)cc(SC)c1OC (stereo unspecified)
Spodoptera frugiperda [1]
  Activity: inactive
Phaedon cochleariae [2]
  Activity: Active

## CC1CC2=C(C(=O)O1)C(c1cccc(Cl)c1)c1cc3c(cc1N2)OCO3 (stereo unspecified)
Spodoptera frugiperda [3]
  Activity: Active
Phaedon cochleariae [2]
  Activity: Active

## O=C1OC2(CCCC2)C2=C1C(c1cccc(Cl)c1)c1cc3c(cc1N2)OCO3 (stereo unspecified)
Spodoptera frugiperda [1]
  Activity: inactive
Phaedon cochleariae [4]
  Activity: Active

## COc1cc(OC)cc(C2C3=C(Nc4cc5c(cc42)OCO5)C(C)OC3=O)c1 (stereo unspecified)
Spodoptera frugiperda [6]
  Activity: Active
Phaedon cochleariae [2]
  Activity: Active

## COc1cccc(C2C3=C(O)OCC3=Nc3cc4c(cc32)OCO4)c1 (stereo unspecified)
Spodoptera frugiperda [3]
  Activity: Active
Phaedon cochleariae [7]
  Activity: inactive

## COc1cc(C2C3=C(COC3=O)Nc3cc4c(cc32)OCO4)ccc1F (stereo unspecified)
Spodoptera frugiperda [3]
  Activity: Active
Phaedon cochleariae [4]
  Activity: Active

## COc1ccc2c(c1OC)OC1=C(C(=O)OC1)C2c1cc(Cl)cc(Cl)c1 (stereo unspecified)
Spodoptera frugiperda [6]
  Activity: Active
Phaedon cochleariae [7]
  Activity: inactive

## O=C1OCC2=C1C(c1cccc(OC(F)(F)C(F)F)c1)c1cc3c(cc1N2)OCO3 (stereo unspecified)
Spodoptera frugiperda [3]
  Activity: Active
Phaedon cochleariae [2]
  Activity: Active

## CC1(C)OS(=O)(=O)C2=C1Nc1cc3c(cc1C2c1cccc(Cl)c1)OCO3 (stereo unspecified)
Spodoptera frugiperda [1]
  Activity: inactive
Phaedon cochleariae [4]
  Activity: Active

## O=C1OCC2=C1C(c1cccc(Cl)c1)c1cc3c(cc1N2)OCO3 (stereo unspecified)
Spodoptera frugiperda [3]
  Activity: Active
Phaedon cochleariae [4]
  Activity: Active

## COc1cc(C2C3=C(CNC3=O)Nc3cc4c(cc32)OCO4)cc(OC)c1OC (stereo unspecified)
Spodoptera frugiperda [1]
  Activity: inactive
Phaedon cochleariae [4]
  Activity: Active

## COc1cc(C2C3=C(COC3=O)Nc3cc4c(cc32)OCO4)ccc1Cl (stereo unspecified)
Spodoptera frugiperda [6]
  Activity: Active
Phaedon cochleariae [4]
  Activity: Active

## COc1cc(OC)cc(C2C3=C(COC3=O)Nc3cc4c(cc32)OCCCO4)c1 (stereo unspecified)
Spodoptera frugiperda [3]
  Activity: Active
Phaedon cochleariae [4]
  Activity: Active

## O=C1OCC2=C1C(c1cc(Cl)cc(Cl)c1)c1cc3c(cc1N2)OCO3 (stereo unspecified)
Phaedon cochleariae [2]
  Activity: Active

## O=C1NCC2=C1C(c1cccc(Cl)c1)c1cc3c(cc1N2)OCO3 (stereo unspecified)
Spodoptera frugiperda [3]
  Activity: Active
Phaedon cochleariae [4]
  Activity: Active

## CC1(C)COS(=O)(=O)C2=C1Nc1cc3c(cc1C2c1cccc(Cl)c1)OCO3 (stereo unspecified)
Spodoptera frugiperda [1]
  Activity: inactive
Phaedon cochleariae [4]
  Activity: Active
